Bioassay records from PubChem.
The list is not random: actives were taken first. Their share in the collection is about 2.2%.
E-selectin induc = E-selectin induction on HUVECs; P16581; HUVEC E-selectin immunofluorescence imaging; normalized: neutral wells 0, TNF-alpha wells 100; activation, % at 7.58 µM; 260,000 compounds, 0.37% hits;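 active = mean E-selectin-positive cell signal at least 10% of the positive control, reached in at least 60% of replicates, without over 20% cell loss; inconclusive = no rule given, readout overlaps actives, possibly toxicity-flagged; inactive = the rest, including those meeting only one limit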
Target sequence (P16581 whole entry, looked up): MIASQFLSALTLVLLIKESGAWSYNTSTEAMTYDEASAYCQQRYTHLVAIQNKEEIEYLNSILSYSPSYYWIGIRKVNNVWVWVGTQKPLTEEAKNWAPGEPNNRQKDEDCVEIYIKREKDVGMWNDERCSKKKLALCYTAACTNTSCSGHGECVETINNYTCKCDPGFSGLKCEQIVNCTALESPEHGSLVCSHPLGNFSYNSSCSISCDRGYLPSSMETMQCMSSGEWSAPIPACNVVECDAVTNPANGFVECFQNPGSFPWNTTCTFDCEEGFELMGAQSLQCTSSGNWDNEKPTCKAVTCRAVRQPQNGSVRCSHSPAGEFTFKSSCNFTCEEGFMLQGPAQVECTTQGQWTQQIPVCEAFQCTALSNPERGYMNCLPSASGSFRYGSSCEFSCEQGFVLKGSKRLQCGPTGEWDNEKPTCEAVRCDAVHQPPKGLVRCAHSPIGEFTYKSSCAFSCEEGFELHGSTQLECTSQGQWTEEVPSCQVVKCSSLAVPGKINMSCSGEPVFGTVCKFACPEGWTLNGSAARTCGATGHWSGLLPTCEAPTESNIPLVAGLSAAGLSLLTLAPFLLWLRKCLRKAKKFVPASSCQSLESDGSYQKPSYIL
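Material: HUVEC primary endothelial cells; Amount: 3,000 cells per well; Dosing: single concentration; Medium: EGM-2 growth medium on 0.1% gelatin-coated wells; Read-out basis: percent E-selectin-positive cells; Signal: immunofluorescence imaging; Control set: TNF-alpha, DMSO.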
DENV2 CPE rescue = DENV2-induced cell death inhibition; DENV2-infected cells, cytopathic effect rescue, plate reader; CPE inhibition, % at 9.99 µM; 350,000 compounds, 1.7% hits; in the data active = CPE inhibition above about 20%, passing the limit was not always enough; inconclusive = no clear call, values can overlap the other calls; tested in BHK-21 cells;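 also: 0% = median of neutral control wells and 100% = median of positive control wells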
C2C12 statin = protects C2C12 myotubes from simvastatin toxicity; ATP luminescence, 48 h; scaled: DMSO 0, geranylgeraniol control 100; rescue of ATP level, % at 7.49 µM; 330,000 compounds, 0.78% hits; AID 602340;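 active = mean ATP rescue above about 67%, or every replicate alone reaching that limit, limit read from the data, passing the limit was not always enough; inconclusive = no clear call, values can overlap the other calls; inactive = mean under the limit and some replicate under it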;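 also: myotubes were challenged with 10 µM simvastatin during compound exposure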
An asterisk follows results filed as active; ? = inconclusive; . = no result shown.

SMILES	E-selectin induc	DENV2 CPE rescue	C2C12 statin
C[C@@H]1CCCCO[C@@H](CN(C)Cc2ccncc2)[C@@H](C)CN([C@@H](C)CO)C(=O)c2cc(NS(C)(=O)=O)ccc2O1	0.0	.	13.8
O=C(Cc1ccccc1)N1CC2(C1)[C@@H](c1ccccc1)[C@@H](CO)N2S(=O)(=O)Cc1ccccc1	0.1	35.3*	.
C/C=C/c1ccc2c(c1)O[C@@H](CN(C)C(=O)c1ccncc1)[C@@H](C)CN([C@@H](C)CO)S2(=O)=O	-0.3	-1.0	-1.4
Cc1cnc(C(=O)Nc2nccs2)cn1	.	.	100.6*
Cc1ccc(NC(=O)CN2CCOCC2)cc1Cl	45.8*	8.1	-2.1
COc1ccc2c3c([nH]c2c1)[C@H](CO)N(Cc1nccs1)CC31CN(C(=O)C2CCCCC2)C1	-0.5	-7.7	.
Cc1ccc(S(=O)(=O)CCC(=O)Nc2cccc([N+](=O)[O-])c2)cc1	.	6.4	.
O=C1CC(c2ccccc2)Sc2ccccc2N1 (centres undefined)	.	.	-0.5
C[C@@H]1CN([C@@H](C)CO)C(=O)c2cc(NC(=O)C3CCCCC3)ccc2O[C@@H]1CN(C)Cc1ccc(Oc2ccccc2)cc1	-0.5	.	.
CCc1cc2c(cc3c(=O)n(CC(=O)NCCCN4CC(C)CC(C)C4)ncn32)s1 (centres undefined)	-0.1	64.0*	-26.5
O=C(NCc1ccccn1)C(=O)NCC1OCCN1S(=O)(=O)c1ccc(Br)cc1 (centres undefined)	0.0	63.7*	1.0
COc1ccc(S(=O)(=O)N[C@H]2C=C[C@@H](CC(=O)N3CCc4ccccc4C3)O[C@H]2CO)cc1	-0.5	-4.6	11.1
COCCN1C(=O)CSCC1(C)C(=O)Nc1ccc2c(c1)OCCO2 (centres undefined)	-0.1	-0.2	.
O=C(N[C@H]1CC[C@@H](CCNC(=O)C2CCCC2)O[C@@H]1CO)c1ccccn1	-0.1	3.5	-0.2
O=C(c1ccncc1)N1CC2(C1)[C@@H](c1ccccc1)[C@@H](CO)N2CC1CCCC1	-0.2	-6.2	.
Clc1ccc(-c2csc(-c3cccnc3)n2)s1	0.0	51.0*	-27.2
Cc1ccc(OCCOCCN2CCCC2)c(Br)c1	.	43.7*	-3.8
COc1ccccc1-c1ccc([C@@H]2[C@@H](CO)N(C(=O)C3CC3)C23CN(C(C)=O)C3)cc1	-0.1	79.0*	.
O=C(NC1CCCC1)[C@@H]1[C@@H](CO)[C@@H]2Cn3c(ccc(-c4ccccc4)c3=O)[C@H]1N2CC1CC1	0.1	24.8*	.
C[C@H]1CCCCO[C@@H](CN(C)C(=O)c2ccccc2)[C@@H](C)CN([C@@H](C)CO)C(=O)c2cc(NC(=O)NC3CCCCC3)ccc2O1	1.1	16.2	2.2
Cc1cccc(N=[N+]([O-])c2cccc(C)n2)n1	.	26.8*	7.1
COc1ccc(S(=O)(=O)N2CC[C@@H]3[C@H](CO)Nc4ccc(C#Cc5cccnc5)cc4[C@@H]32)cc1	-0.6	-5.7	-27.8
CCN1CCC[C@H]1CNC(=O)c1c(O)c(Cl)cc(Cl)c1OC	-0.2	?	-3.6
O=C(NCC(c1ccco1)N1CCN(c2ccccc2)CC1)C(=O)NC1CCCCC1 (centres undefined)	.	-6.4	4.6
Cc1ccc(NC(=S)N(CCN(C)C)Cc2cc3cc(C)ccc3[nH]c2=O)cc1	5.0	-2.3	-7.9
SMILES	E-selectin induc	DENV2 CPE rescue	C2C12 statin
CC1(C(=O)NS(C)(=O)=O)CCN1C(=O)C/C=C/c1ccccc1 (centres undefined)	-0.2	60.9*	5.2
OC[C@@H]1[C@H](c2ccc(-c3cccnc3)cc2)[C@H]2CN(Cc3ccccn3)CCCCN12	0.1	?	-11.4
COc1ccc(/C=C/c2nnc(NC(=O)C(C)(C)C)s2)cc1	.	70.1*	.
CN(C)C(=O)CCc1ccc2c3c([nH]c2c1)[C@]1(CCc2ccccc2)[C@@H](C(=O)N2CCCCC2)C[C@H](CC(=O)NCc2ccco2)C(=O)N1CC3	-0.1	-9.6	-4.4
C[C@@H]1CN([C@@H](C)CO)C(=O)c2cc(NS(=O)(=O)c3ccc(F)cc3)ccc2O[C@H]1CN(C)C	0.1	14.1	-23.0
COc1ccc(S(=O)(=O)Nc2ccc3c(c2)C(=O)N([C@H](C)CO)C[C@H](C)[C@@H](CN(C)Cc2ccc4c(c2)OCO4)OCCCC[C@@H](C)O3)cc1	0.0	23.0*	17.4
CNC[C@H]1Oc2ncc(C#CC3CCCC3)cc2C(=O)N([C@@H](C)CO)C[C@H]1C	-0.1	-1.8	-0.9
C[C@@H](NC(=O)C[C@@H]1C[C@H]2c3cc(NC(=O)NC4CCCC4)ccc3O[C@H]2[C@H](CO)O1)c1ccccc1	0.2	2.1	-2.8
C[C@@H]1CCCCO[C@@H](CN(C)C(=O)Nc2ccc3c(c2)OCO3)[C@@H](C)CN([C@@H](C)CO)C(=O)c2cc(NC(=O)Nc3cccc4ccccc34)ccc2O1	-0.1	61.0*	.
COc1cccc(-c2ccc(C3[C@H]4CNC[C@@H]3N4Cc3cc(F)ccc3F)cc2)c1 (some centres undefined)	-0.1	-9.6	.
C[C@H](CO)N1C[C@H](C)[C@H](CN(C)Cc2ccc(C(=O)Nc3ccccc3N)cc2)Oc2ccc(NC(=O)Nc3cccc4ccccc34)cc2CC1=O	21.8	-9.3	240.0*
C[C@@H]1CN([C@@H](C)CO)C(=O)c2cc(C3=CCCCC3)cnc2O[C@@H]1CN(C)S(C)(=O)=O	-0.3	.	11.2
O=C(c1ccc(F)cc1)N1CCCCN2[C@H](C1)[C@@H](c1ccc(-c3ccc(F)cc3)cc1)[C@@H]2CO	.	-3.5	.
CN(C)C(=O)c1ccc(-c2ccccc2[C@H]2[C@@H](C#N)N(C(=O)C3CCCC3)[C@@H]2CO)cc1	0.2	-2.8	.
COC(=O)C1=C(C)N(CC(C)C)C(=S)NC1c1cccc(F)c1 (centres undefined)	1.0	55.9*	.
COCC#Cc1cnc2c(c1)C(=O)N([C@@H](C)CO)C[C@H](C)[C@H](CN(C)C(=O)C1CC1)O2	-0.5	-7.4	-31.9
O=C(CN1C(=O)CCC1=O)NCC12CC3CC(CC(C3)C1)C2	.	.	95.9*
O=C(CN1CCN(CCOCCO)CC1)N1c2ccccc2Sc2ccc(Cl)cc21	.	.	108.2*
CC(C)NC(=O)Nc1ccc2c(c1)CC(=O)N([C@H](C)CO)C[C@H](C)[C@@H](CN(C)Cc1ccccc1)O2	0.0	-5.8	19.1
C[C@@H]1CCCCO[C@H](CN(C)CC2CC2)[C@@H](C)CN([C@@H](C)CO)C(=O)c2cc(NS(=O)(=O)c3ccc(F)cc3)ccc2O1	-0.1	4.9	.
O=C(OCC(=O)N1CCOCC1)c1ccccc1SCC(=O)N1CCCC1	.	.	118.4*
O=S(=O)(c1ccc(F)cc1)N1CCCCN2[C@@H](CO)[C@@H](c3ccc(C#CC4CCCC4)cc3)[C@@H]2C1	.	-2.3	.
CC(C)N(C(=O)[C@H]1C[C@H](CC(=O)NCCCN(C)C)C(=O)N2CCc3c([nH]c4cc(CCC(=O)N(C)C)ccc34)[C@]12C)C(C)C	.	10.7	0.6
C[C@@H]1CCCCO[C@@H](CN(C)Cc2ccccc2)[C@H](C)CN([C@H](C)CO)C(=O)c2cc(NC(=O)NC3CCCCC3)ccc2O1	0.5	-3.9	.
O=C(C[C@@H]1CC[C@@H]2NC[C@@H](O)COC[C@H]2O1)NCCN1CCCCC1	-0.2	-3.9	-3.5
C[C@@H]1CCCCO[C@@H](CN(C)Cc2ccc3c(c2)OCO3)[C@H](C)CN([C@@H](C)CO)C(=O)c2cc(NC(=O)NC3CCCCC3)ccc2O1	0.0	44.5*	.
CCC(=O)Nc1ccc2c(c1)C(=O)N(C)C[C@H](OC)[C@@H](C)CN(Cc1ccccc1C(=O)O)[C@H](C)CO2	-0.1	-7.2	15.3
COCCCNC(=O)c1c(NC(=O)C2COc3ccccc3O2)sc2c1CCCC2 (centres undefined)	.	.	95.7*
